Measured values published in ChEMBL document CHEMBL1129426, “5-Lipoxygenase inhibitors: synthesis and structure-activity relationships of a series of 1-aryl-2H,4H-tetrahydro-1,2,4-triazin-3-ones” (J Med Chem, 1996).
Calls of active or inactive are those of the source. No cut-off for these calls is given here.

Columns and labels:
[1] = Plasma Tmax in rat (PO dose); type: ADME, organism-based
How it was run: (§1)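 Rats dosed by oral gavage at 200 µmol/kg. Tail-vein blood drawn at about 1 h intervals; plasma analysed by HPLC. Mean of data from two animals.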

[2] = biological target: T1, Polyunsaturated fatty acid 5-lipoxygenase (Rattus norvegicus, UniProt P12527); assay: Inhibition of 5-lipoxygenase catalysis in rat basophilic leukemia (RBL) cells by measuring 5-HETE product formation; type: cell-based, RBL-1
T1 sequence (P12527 whole entry): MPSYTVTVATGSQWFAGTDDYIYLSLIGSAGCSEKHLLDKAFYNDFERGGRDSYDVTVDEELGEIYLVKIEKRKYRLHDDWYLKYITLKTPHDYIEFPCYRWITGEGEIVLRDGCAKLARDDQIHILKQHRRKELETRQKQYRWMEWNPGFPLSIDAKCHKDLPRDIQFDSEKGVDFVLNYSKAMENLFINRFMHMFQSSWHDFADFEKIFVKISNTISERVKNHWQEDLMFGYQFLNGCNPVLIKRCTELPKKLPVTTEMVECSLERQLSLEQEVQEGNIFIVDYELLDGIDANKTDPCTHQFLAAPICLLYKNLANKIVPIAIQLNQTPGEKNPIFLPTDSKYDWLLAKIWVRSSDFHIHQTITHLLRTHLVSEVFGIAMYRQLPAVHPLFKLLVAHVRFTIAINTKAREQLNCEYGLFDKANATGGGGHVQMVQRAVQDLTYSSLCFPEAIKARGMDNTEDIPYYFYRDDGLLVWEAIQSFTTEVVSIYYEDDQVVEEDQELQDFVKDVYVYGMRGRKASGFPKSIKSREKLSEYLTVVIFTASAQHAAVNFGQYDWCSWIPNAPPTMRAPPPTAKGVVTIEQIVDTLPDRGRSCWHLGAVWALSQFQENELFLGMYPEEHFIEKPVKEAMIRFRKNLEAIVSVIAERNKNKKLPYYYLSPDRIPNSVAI
How it was run: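 Crude 20000g supernatant from sonicated rat basophilic leukemia cells used as 5-LO source; 5-HETE product formation measured.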

[3] = Plasma Cmax in rat (PO dose); type: ADME, organism-based; parameters: route oral; how it was run: as §1
[4] = test system: Rattus norvegicus; assay: In vivo inhibition of rat anaphylaxis LTE4 leukotriene formation from peritoneal fluids, 1 hr after an oral dose of 200 uM/kg; type: functional
How it was run: (§2)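 Rats given 200 µmol/kg orally 1 h before antibody-antigen challenge inducing peritoneal leukotriene biosynthesis; LTE4 in peritoneal fluid measured. Mean of eight rats; percent inhibition versus control group mean; significance by one-way ANOVA with Tukey's multiple comparison.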

[5] = biological target: T2, Polyunsaturated fatty acid 5-lipoxygenase (Homo sapiens, UniProt P09917); assay: In vitro 5-lipoxygenase inhibitory activity against calcium ionophore (A23187) induced LTB4 formation in human whole blood.
T2 sequence (P09917 whole entry): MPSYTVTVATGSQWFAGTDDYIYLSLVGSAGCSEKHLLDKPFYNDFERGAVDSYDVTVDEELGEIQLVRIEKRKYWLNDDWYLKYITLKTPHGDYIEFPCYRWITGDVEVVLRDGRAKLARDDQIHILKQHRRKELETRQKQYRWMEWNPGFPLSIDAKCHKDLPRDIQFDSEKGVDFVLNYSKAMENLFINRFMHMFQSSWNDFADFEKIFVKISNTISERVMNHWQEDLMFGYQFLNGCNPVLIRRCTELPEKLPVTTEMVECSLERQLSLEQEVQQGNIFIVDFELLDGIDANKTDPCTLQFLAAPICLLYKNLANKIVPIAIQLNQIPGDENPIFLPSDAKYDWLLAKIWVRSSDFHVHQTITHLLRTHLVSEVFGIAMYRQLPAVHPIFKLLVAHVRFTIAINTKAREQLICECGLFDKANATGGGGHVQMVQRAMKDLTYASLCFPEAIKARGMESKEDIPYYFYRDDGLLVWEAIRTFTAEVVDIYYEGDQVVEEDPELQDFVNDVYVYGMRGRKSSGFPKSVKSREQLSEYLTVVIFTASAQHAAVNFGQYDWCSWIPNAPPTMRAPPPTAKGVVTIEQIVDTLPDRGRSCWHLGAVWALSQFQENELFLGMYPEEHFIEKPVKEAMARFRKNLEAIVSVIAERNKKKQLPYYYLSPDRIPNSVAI

[6] = test system: Rattus norvegicus; assay: In vivo inhibition of rat anaphylaxis leukotriene formation from peritoneal fluids, 1 hr after an oral dose of 200 uM/Kg; Not significant; type: functional, organism-based; how it was run: as §2
[7] = test system: Rattus norvegicus; assay: In vivo inhibition of rat anaphylaxis leukotriene formation from peritoneal fluids, 1 hr after an oral dose of 200 uM/Kg; type: functional; how it was run: as §2

Tmax [1] | IC50 [2] | Cmax [3] | IC50 [5] | Structure (SMILES) | Inhibition [4] | ED50 [6] | ED50 [7]
1.1 h | 178 µM | 95 µM | – | Nc1cccc(N2CCNC(=O)N2)c1 | – | – | –
1 h | – | 108 µM | – | O=C1NCCN(c2cccc(F)c2)N1 | 38% | – | –
1 h | 4.8 µM | 7 µM | 8.4 µM | CC1CN(c2cccc(-c3ccco3)c2)NC(=O)N1 (configuration not stated) | – | inactive | –
2 h | 5.6 µM | 122 µM | 4.8 µM | O=C1NCCN(c2cccc(Cl)n2)N1 | – | – | 16 mg/kg
2 h | 5.3 µM | 59 µM | 2.1 µM | O=C1NCCN(c2cccc(Cl)c2)N1 | – | – | 18 mg/kg
4.2 h | – | 35 µM | – | O=C1NCCN(c2cccc(Br)c2)N1 | 46% | – | –
1.1 h | – | 98 µM | 2 µM | Cc1cccc(N2CCNC(=O)N2)c1 | – | – | 18 mg/kg
1 h | 4.9 µM | 2 µM | 5.3 µM | O=C1NCCN(c2cccc(-c3ccsc3)c2)N1 | – | – | –
– | 14 µM | – | 24 µM | COCCOCC1CN(c2ccccc2)NC(=O)N1 (configuration not stated) | – | – | –
4 h | – | 20 µM | – | Cc1cc(C)cc(N2CCNC(=O)N2)c1 | 46% | – | –
1 h | – | 184 µM | 8.6 µM | O=C1NCCN(c2ccccn2)N1 | – | – | 8 mg/kg
2.1 h | 386 µM | 78 µM | – | Cc1ccccc1N1CCNC(=O)N1 | – | inactive | –
2 h | 11 µM | 141 µM | 5.8 µM | CC1CN(c2ccccc2)NC(=O)N1 (configuration not stated) | – | – | 13 mg/kg
2 h | 6.8 µM | 48 µM | 20 µM | CC(C)C1CN(c2ccccc2)NC(=O)N1 (configuration not stated) | – | – | 59 mg/kg
7.2 h | 2.6 µM | 26 µM | 5.2 µM | CC1CN(c2cccc(Br)c2)NC(=O)N1 (configuration not stated) | 54% | – | –
1.1 h | 300 µM | 105 µM | – | Cc1ccc(N2CCNC(=O)N2)cc1 | – | – | –
– | 6 µM | – | 13 µM | CC1CN(c2ccccc2)NC(=O)N1O (configuration not stated) | – | – | –
1 h | 3.8 µM | 125 µM | 1.7 µM | Cc1cccc(N2CC(C)NC(=O)N2)n1 (configuration not stated) | – | – | –
– | 32 µM | – | – | O=C1NCCN(c2cccc(O)c2)N1 | – | – | –
1 h | 1.1 µM | 2.5 µM | 0.2 µM | O=C1NCCN(c2cccc(OCc3ccccc3)c2)N1 | 14% | – | –

Tmax [1] | IC50 [2] | Cmax [3] | IC50 [5] | Structure (SMILES) | Inhibition [4] | ED50 [6] | ED50 [7]
– | – | – | 2.6 µM | O=C1NC(Oc2ccccc2)CN(c2ccccc2)N1 (configuration not stated) | – | inactive | –
1 h | – | 26 µM | 2.2 µM | CSc1cccc(N2CCNC(=O)N2)c1 | 73% | – | –
– | 32 µM | – | – | O=C1NCCN(c2ccncc2)N1 | – | – | –
1.2 h | 47 µM | 72 µM | – | COc1cccc(N2CCNC(=O)N2)c1 | 44% | – | –
– | – | – | 2.6 µM | O=C1NC(Oc2ccc(F)cc2)CN(c2ccccc2)N1 (configuration not stated) | – | inactive | –
4 h | 2.8 µM | 1 µM | 5.5 µM | CC1CN(c2cccc(-c3cccs3)c2)NC(=O)N1 (configuration not stated) | – | – | –
1 h | 32 µM | 58 µM | – | O=C1NCCN(c2cnc3ccccc3c2)N1 | – | – | –
2.2 h | 1.3 µM | 44 µM | – | Cc1cccc(N2CC(C)NC(=O)N2)c1 (configuration not stated) | 43% | – | –
2 h | 32 µM | 123 µM | – | O=C1NCCN(c2nc3ccccc3s2)N1 | – | – | –
– | – | – | 3.6 µM | CC1CN(c2cccc(Cl)c2)NC(=O)N1O (configuration not stated) | – | – | –
7.2 h | 6.3 µM | 70.2 µM | 1.8 µM | CC1CN(c2cccc(F)c2)NC(=O)N1 (configuration not stated) | 60% | – | –
1 h | 1.5 µM | 8 µM | – | CCCCC1CN(c2ccccc2)NC(=O)N1 (configuration not stated) | 42% | – | –
4.1 h | – | 24 µM | – | O=C1NCCN(c2cccc(C(F)(F)F)c2)N1 | 40% | – | –
1 h | 3.5 µM | 79 µM | 4.6 µM | O=C1NCCN(c2cccc(Br)n2)N1 | – | – | 41 mg/kg
– | 6 µM | – | > 50 µM | O=C1NCCN(c2cccc(-c3ccccn3)n2)N1 | – | – | –
– | 8.3 µM | – | – | O=C1NN(c2ccccc2)CCN1Cc1ccccc1 | – | – | –
2 h | 8.9 µM | 64 µM | 4.6 µM | O=C1NCCN(c2cc(F)cc(F)c2)N1 | 59% | – | –
– | 8.2 µM | – | 37 µM | O=C1NCCN(c2cccc(-c3cccs3)n2)N1 | – | – | –
– | 8.4 µM | – | 4.8 µM | Cc1cccc(N2CC(C)N(O)C(=O)N2)c1 (configuration not stated) | – | – | –
– | 32 µM | – | – | O=C1NCCN(c2cccnc2)N1 | – | – | –

Tmax [1] | IC50 [2] | Cmax [3] | IC50 [5] | Structure (SMILES) | Inhibition [4] | ED50 [6] | ED50 [7]
– | 22 µM | – | – | CON1C(=O)NN(c2ccccc2)CC1C (configuration not stated) | – | – | –
1 h | 5.5 µM | 85 µM | 7.1 µM | COc1cccc(N2CC(C)NC(=O)N2)n1 (configuration not stated) | – | – | –
– | 32 µM | – | – | CCN1CCN(c2ccccc2)NC1=O | – | – | –
– | 9.1 µM | – | 3 µM | O=C1NCCN(c2cccc(F)n2)N1 | – | – | –
– | 32 µM | – | – | CN1CCN(c2ccccc2)NC1=O | – | – | –
1 h | 2.1 µM | 3 µM | 8.8 µM | O=C1NCCN(c2cccc(-c3cccs3)c2)N1 | – | – | –
– | 30 µM | – | – | O=C1NCCN(c2cccc(-c3ccccn3)c2)N1 | – | – | –
– | 32 µM | – | – | O=C1NCCN(c2nc3ccccc3o2)N1 | – | – | –
1.1 h | – | 32 µM | – | CCc1cccc(N2CCNC(=O)N2)c1 | – | – | 24 mg/kg
4 h | 32 µM | 85 µM | – | O=C1NCCN(c2ccnc3cc(Cl)ccc23)N1 | – | – | –
2 h | 49 µM | 62 µM | – | O=C1NCCN(c2cccc([N+](=O)[O-])c2)N1 | – | – | –
1.2 h | – | 59 µM | 3.8 µM | CCC1CN(c2ccccc2)NC(=O)N1 (configuration not stated) | – | – | 24 mg/kg
– | 30 µM | – | – | O=C1NCCN(c2cccc(-c3ccncc3)c2)N1 | – | – | –
1 h | 5.5 µM | 99 µM | 7.9 µM | Cc1cccc(N2CCNC(=O)N2)n1 | – | – | 17 mg/kg
2 h | 3.5 µM | 48 µM | 1.6 µM | CC1CN(c2cccc(Cl)n2)NC(=O)N1 (configuration not stated) | – | inactive | –
– | 6.6 µM | – | 6 µM | CC1CN(c2cccc(F)n2)NC(=O)N1 (configuration not stated) | – | – | –
2 h | – | 21 µM | 3.1 µM | CC1CN(c2cccc(Br)n2)NC(=O)N1 (configuration not stated) | 57% | – | –
2.2 h | 6.8 µM | 20 µM | – | CC1(C)CN(c2ccccc2)NC(=O)N1 | – | inactive | –
4 h | 2.7 µM | 31 µM | 2.7 µM | CC1CN(c2cccc(Cl)c2)NC(=O)N1 (configuration not stated) | 40% | – | –
1 h | 9.5 µM | 101 µM | 3.5 µM | COc1cccc(N2CCNC(=O)N2)n1 | 26% | – | –
